Laboratory results as given in ChEMBL document CHEMBL1132156, “Synthesis and structure-activity relationships of potential anticancer agents: alkylcarbamates of 3-(9-acridinylamino)-5-hydroxymethylaniline” (J Med Chem, 1999).
Values belong to the compound of their own block, whether it stands above or below them.

Experiments:
HL-60 = experiment: In vitro inhibition of human leukemic HL-60 cell growth in culture; assay type: functional, cell-based
How it was run: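 HL-60 cells were seeded at 5×10^4 cells/mL in RPMI 1640 with 10% heat-inactivated FBS, penicillin and streptomycin, at 37 °C in 5% CO2. Cells were exposed for 72 h to six or seven drug concentrations, run in duplicate. Viability was read by XTT-tetrazolium microculture absorbance, and IC50 was derived from median-effect plot analysis.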

Mus musculus [1] = experiment: […] anticancer activity against B6D2F-1 mice bearing P388 leukemia measured by the average weight change(g) after day 7 at an intravenous dose of 18(mg/kg).; assay type: functional
How it was run: (§1)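 Male B6D2F1 mice (8 weeks old, 20–25 g) were implanted iv on day 0 with P388/0 ascites cells (0.2 mL; ascites:saline 1.10), which grew in the liver. Drug was given iv via the tail vein, Q2Dx5, on days 1, 3, 5, 7 and 9. Groups had 4–5 mice. Day 1 value is mean body weight; later days are weight change.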

Mus musculus [2] = experiment: […] anticancer activity against 5 B6D2F-1 mice bearing P388 leukemia measured by the toxicity death at an intravenous dose of 12(mg/kg)..; assay type: organism-based; conditions: in vivo
How it was run: (§2)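 Male B6D2F1 mice, 8 weeks old, 20–25 g. P388/0 ascites cells (0.2 mL, ascites:saline 1.10) were implanted iv on day 0, and the tumor grew in the liver. Drug was given iv by tail vein on days 1, 3, 5, 7 and 9 (Q2Dx5), with 4–5 mice per group. Survival time was scored as 8 a.m. (0.0), 1 p.m. (0.25) or 5 p.m. (0.5) deaths. %ILS was averaged against untreated controls, and toxic deaths were counted.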

Mus musculus [3] = experiment: […] anticancer activity against B6D2F-1 mice bearing P388 leukemia measured by the average body weight(g) after day 1 at an intravenous dose of 18(mg/kg).
Mus musculus [4] = experiment: […] anticancer activity against B6D2F-1 mice bearing P388 leukemia measured by the average weight change(g) after day 9 at an intravenous dose of 12(mg/kg).; assay type: functional
How it was run: (§3)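 Male B6D2F1 mice (8 weeks old, 20–25 g) were implanted iv on day 0 with P388/0 ascites cells (0.2 mL; ascites:saline = 1.10). Tumor grew in the liver. Drug was given iv via the tail vein, Q2Dx5, on days 1, 3, 5, 7 and 9. Body weight was recorded on days 1, 7, 9 and 11 and reported as the average change (g).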

Mus musculus [5] = experiment: […] anticancer activity against 5 4 B6D2F-1 mice bearing P388 leukemia measured by the toxicity death at an intravenous dose of 24(mg/kg).; assay type: organism-based; conditions: in vivo; how it was run: as §2
Mus musculus [6] = experiment: […] anticancer activity against B6D2F-1 mice bearing P388 leukemia measured by the average weight change(g) after day 11 at an intravenous dose of 12(mg/kg).; assay type: functional; how it was run: as §1
Mus musculus [7] = experiment: […] anticancer activity against 5 B6D2F-1 mice bearing P388 leukemia measured by the toxicity death at an intravenous dose of 18(mg/kg).; assay type: organism-based; conditions: in vivo; how it was run: as §2
Mus musculus [8] = experiment: […] anticancer activity against B6D2F-1 mice bearing P388 leukemia measured by the average weight change(g) after day 7 at an intravenous dose of 12(mg/kg).; assay type: functional; how it was run: as §1
Mus musculus [9] = experiment: […] anticancer activity against B6D2F-1 mice bearing P388 leukemia measured by the average weight change(g) after day 11 at an intravenous dose of 24(mg/kg).; assay type: functional; how it was run: as §1
Mus musculus [10] = experiment: […] anticancer activity against B6D2F-1 mice bearing P388 leukemia measured by the average body weight(g) after day 1 at an intravenous dose of 12(mg/kg).
Mus musculus [11] = experiment: […] anticancer activity against B6D2F-1 mice bearing P388 leukemia measured by the average body weight(g) after day 1 at an intravenous dose of 24(mg/kg).
Mus musculus [12] = experiment: […] anticancer activity against B6D2F-1 mice bearing P388 leukemia measured by the average weight change(g) after day 9 at an intravenous dose of 18(mg/kg).; assay type: functional; how it was run: as §3
Mus musculus [13] = experiment: […] anticancer activity against B6D2F-1 mice bearing P388 leukemia measured by the increase in lifespan(%) at an intravenous dose of 18(mg/kg).; assay type: functional; how it was run: as §2
Mus musculus [14] = experiment: […] anticancer activity against B6D2F-1 mice bearing P388 leukemia measured by the average weight change(g) after day 9 at an intravenous dose of 24(mg/kg).; assay type: functional; how it was run: as §3
Mus musculus [15] = experiment: […] anticancer activity against B6D2F-1 mice bearing P388 leukemia measured by the increase in lifespan(%) at an intravenous dose of 24(mg/kg).; assay type: functional; how it was run: as §2
Mus musculus [16] = experiment: […] anticancer activity against B6D2F-1 mice bearing P388 leukemia measured by the Average survival time(day+/-SD) at an intravenous dose of 24(mg/kg).; assay type: functional; how it was run: as §2
Mus musculus [17] = experiment: […] anticancer activity against B6D2F-1 mice bearing P388 leukemia measured by the average weight change(g) after day 7 at an intravenous dose of 24(mg/kg).; assay type: functional; how it was run: as §1
Mus musculus [18] = experiment: […] anticancer activity against B6D2F-1 mice bearing P388 leukemia measured by the increase in lifespan(%) at an intravenous dose of 12(mg/kg)..; assay type: functional; how it was run: as §2
Mus musculus [19] = experiment: […] anticancer activity against B6D2F-1 mice bearing P388 leukemia measured by the average survival time(day+/-SD) at an intravenous dose of 12(mg/kg)..; assay type: functional; how it was run: as §2
Mus musculus [20] = experiment: […] anticancer activity against B6D2F-1 mice bearing P388 leukemia measured by the Average survival time(day+/-SD) at an intravenous dose of 18(mg/kg).; assay type: functional; how it was run: as §2
Mus musculus [21] = experiment: […] anticancer activity against B6D2F-1 mice bearing P388 leukemia measured by the average weight change(g) after day 11 at an intravenous dose of 18(mg/kg).; assay type: functional; how it was run: as §1

Compound: Nc1cc(CO)cc(Nc2c3ccccc3nc3c(F)cccc23)c1
IC50 (HL-60): 0.15 µM

Compound: CN(C)CCNC(=O)c1cccc2c(Nc3cc(N)cc(CO)c3)c3ccccc3nc12
IC50 (HL-60): 0.13 µM

Compound: CNC(=O)c1cccc2c(Nc3cc(N)cc(CO)c3)c3cccc(C)c3nc12
IC50 (HL-60): 0.093 µM

Compound: CC(C)(C)OC(=O)Nc1cc(CO)cc(Nc2c3ccccc3nc3ccccc23)c1
Average weight change (Mus musculus [1]): -1.3 g | Toxicity related death (Mus musculus [2]): 0 | Body weight (Mus musculus [3]): 23.9 g | Average weight change (Mus musculus [4]): -0.7 g | Toxicity related death (Mus musculus [5]): 2 | Average weight change (Mus musculus [6]): 0.3 g | Toxicity related death (Mus musculus [7]): 0 | Average weight change (Mus musculus [8]): -0.1 g | Average weight change (Mus musculus [9]): -1.8 g | Body weight (Mus musculus [10]): 23.1 g | Body weight (Mus musculus [11]): 22.3 g | Average weight change (Mus musculus [12]): -1.2 g | Increase in life-span (Mus musculus [13]): 245% | Average weight change (Mus musculus [14]): -1.4 g | Increase in life-span (Mus musculus [15]): 228% | Average survival (Mus musculus [16]): 21 days | Average weight change (Mus musculus [17]): -1.4 g | Increase in life-span (Mus musculus [18]): 181% | Average survival (Mus musculus [19]): 18 days | IC50 (HL-60): 0.024 µM | Average survival (Mus musculus [20]): 22.1 days | Average weight change (Mus musculus [21]): -1.6 g

Compound: CCOC(=O)Nc1cc(CO)cc(Nc2c3ccccc3nc3c([N+](=O)[O-])cccc23)c1
IC50 (HL-60): 3.8 µM

Compound: Nc1cc(CO)cc(Nc2c3ccccc3nc3c(Cl)cccc23)c1
IC50 (HL-60): 0.37 µM

Compound: CNC(=O)c1cccc2c(Nc3cc(N)cc(CO)c3)c3ccccc3nc12
IC50 (HL-60): 0.29 µM

More lines, now with the values ahead:

IC50 (HL-60): 0.01 µM
Compound: CCOC(=O)Nc1cc(CO)cc(Nc2c3ccccc3nc3c(OC)cccc23)c1

IC50 (HL-60): 0.0085 µM
Compound: COC(=O)Nc1cc(CO)cc(Nc2c3ccccc3nc3ccccc23)c1

IC50 (HL-60): 0.029 µM
Compound: O=C(Nc1cc(CO)cc(Nc2c3ccccc3nc3ccccc23)c1)OCc1ccccc1

IC50 (HL-60): 0.032 µM
Compound: CCOC(=O)Nc1cc(CO)cc(Nc2c3cccc(OC)c3nc3c(C(=O)NC)cccc23)c1

IC50 (HL-60): 0.011 µM
Compound: CCOC(=O)Nc1cc(CO)cc(Nc2c3cccc(C)c3nc3c(C(=O)NC)cccc23)c1

IC50 (HL-60): 0.0074 µM
Compound: Cc1cccc2c(Nc3cc(N)cc(CO)c3)c3cccc(C(=O)NCCN(C)C)c3nc12

IC50 (HL-60): 0.067 µM
Compound: CCOC(=O)Nc1cc(CO)cc(Nc2c3ccccc3nc3c(Cl)cccc23)c1

IC50 (HL-60): 0.008 µM
Compound: CCCOC(=O)Nc1cc(CO)cc(Nc2c3ccccc3nc3ccccc23)c1
